Assay results taken from PMC4958353 (Drug Design, Development and Therapy, 2016).
≈ marks a conversion by molar mass, not a printed value.

What was measured:
M. tuberculosis H37Rv = assay: microplate Alamar Blue assay, in vitro anti-TB activity; type: cell-based; conditions: Mycobacterium tuberculosis
in vitro = conditions: human
[1] = compared with compound 10b (90.5%); cited from earlier work
[2] = pKa by reverse-phase HPLC; type: physicochemical
human serum albumin = human serum albumin (Homo sapiens, UniProt P02768); assay: protein binding by reverse-phase HPLC on human serum albumin column; type: in vitro ADME
human serum albumin, sequence (P02768 25-609): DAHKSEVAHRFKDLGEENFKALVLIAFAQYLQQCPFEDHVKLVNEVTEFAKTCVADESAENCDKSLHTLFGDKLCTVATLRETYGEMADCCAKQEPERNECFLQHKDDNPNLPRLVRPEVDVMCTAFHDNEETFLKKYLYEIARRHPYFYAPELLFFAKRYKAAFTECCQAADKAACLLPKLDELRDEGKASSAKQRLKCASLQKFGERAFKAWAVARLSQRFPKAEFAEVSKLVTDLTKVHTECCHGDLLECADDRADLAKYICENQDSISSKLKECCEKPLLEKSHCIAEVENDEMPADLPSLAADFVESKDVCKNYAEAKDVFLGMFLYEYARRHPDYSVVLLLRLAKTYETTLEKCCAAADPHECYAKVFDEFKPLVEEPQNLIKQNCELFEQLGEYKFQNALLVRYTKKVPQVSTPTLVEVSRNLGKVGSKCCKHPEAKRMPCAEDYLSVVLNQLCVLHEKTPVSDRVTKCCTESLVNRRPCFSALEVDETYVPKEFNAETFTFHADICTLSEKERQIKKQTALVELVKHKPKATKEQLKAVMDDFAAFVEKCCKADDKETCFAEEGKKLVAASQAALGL

[3] = human liver microsomal stability; type: in vitro ADME; conditions: HLM incubation
How it was run: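 Test compound incubated with human liver microsomes. The percentage of parent compound remaining was read at 15 min, 30 min, 1 h and 2 h of incubation.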

NC(=O)C(CC(=O)c1ccc(Oc2ccccc2)c(O)c1)c1ccccc1 (centres unmarked) [Compound 10a, 4-(3-Hydroxy-4-phenoxyphenyl)-4-oxo-2-phenylbutanamide]
MIC (M. tuberculosis H37Rv): 20 µg/mL (≈ 55.3 µM)
CC50 (in vitro): > 300 µg/mL

NC(=O)C(CC(=O)c1cccc(Oc2ccccc2)c1)c1ccccc1 (centres unmarked) [Compound 5a, 4-Oxo-4-(3-phenoxyphenyl)-2-phenylbutanamide]
MIC (M. tuberculosis H37Rv): > 100 µg/mL
CC50 (in vitro): > 300 µg/mL

Cc1ccc(C(CC(=O)c2cccc(Oc3ccccc3)c2)C(N)=O)cc1 (centres unmarked) [Compound 5b, 4-Oxo-4-(3-phenoxyphenyl)-2-p-tolylbutanamide]
MIC (M. tuberculosis H37Rv): > 100 µg/mL
CC50 (in vitro): > 300 µg/mL

Oc1cc(Cl)ccc1Oc1ccc(Cl)cc1Cl [Triclosan, reference compound]
MIC (M. tuberculosis H37Rv): 12.5 µg/mL (≈ 43.2 µM)
plasma protein binding [1]: even higher than compound 10b
CC50 (in vitro): > 300 µg/mL

Cc1ccc(C(CC(=O)c2ccc(Oc3ccccc3)c(O)c2)C(N)=O)cc1 (centres unmarked) [Compound 10b, 4-(3-Hydroxy-4-phenoxyphenyl)-4-oxo-2-p-tolylbutanamide]
MIC (M. tuberculosis H37Rv): 12.5 µg/mL (≈ 33.3 µM)
pKa [2]: 7.59
fraction unbound (human serum albumin): 0.095
Percentage remaining ([3]; 15 minutes): 70.18%
Percentage remaining ([3]; 30 minutes): 57.49%
Percentage remaining ([3]; 1 hour): 50.68%
Percentage remaining ([3]; 2 hours): 40.35%
CC50 (in vitro): > 300 µg/mL

NNC(=O)c1ccncc1 [Isoniazid, reference compound]
MIC (M. tuberculosis H37Rv): 0.125 µg/mL (≈ 0.911 µM)

COc1ccc(C(CC(=O)c2ccc(Oc3ccccc3)c(O)c2)C(N)=O)cc1 (centres unmarked) [Compound 10c, 4-(3-Hydroxy-4-phenoxyphenyl)-2-(4-methoxyphenyl)-4-oxobutanamide]
MIC (M. tuberculosis H37Rv): 25 µg/mL (≈ 63.9 µM)
CC50 (in vitro): 261 µg/mL (≈ 666 µM)
